Measurements: ChEMBL document CHEMBL1138555, “N-acylated and N,N'-diacylated imidazolidine-2-thione derivatives and N,N'-diacylated tetrahydropyrimidine-2(1H)-thione analogues: synthesis and antiproliferative activity” (Eur J Med Chem, 2009)

Tested on: M14
Assay: Growth inhibition of human M14 cells after 48 hrs by sulforhodamine B assay
Format: functional
Settings: M14, 48 h
In short: (§1)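 NCI screen panel. Five 10-fold concentrations from 10^-4 to 10^-8 M. Exposure for the last 48 h of a 72 h incubation. Growth estimated by sulforhodamine B protein assay. GI50 is the concentration giving 50% growth inhibition. Where that level was not reached or was exceeded, the value is given as above or below the highest or lowest concentration tested.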
`CCOC(=O)/C(=C/N1CCN(C(=O)c2ccco2)C1=S)C(=O)c1ccccc1` showed a GI50 of 8.9 µM.

Tested on: HOP-92
Assay: Growth inhibition of human HOP92 cells after 48 hrs by sulforhodamine B assay
Format: functional
Settings: HOP-92, 48 h
In short: as §1
`CCOC(=O)/C(=C/N1CCN(C(=O)c2ccco2)C1=S)C(=O)c1ccccc1` showed a GI50 of 23 µM.

Tested on: Malme-3M
Assay: Growth inhibition of human MALME-3M cells after 48 hrs by sulforhodamine B assay
Format: functional
Settings: not given
In short: as §1
Work on `CCOC(=O)/C(=C/N1CCN(C(=O)c2ccco2)C1=S)C(=O)c1ccccc1` yielded a GI50 of 13.3 µM.

Tested on: 786-0
Assay: Growth inhibition of human 786-0 cells after 48 hrs by sulforhodamine B assay
Format: functional
Settings: 786-0, 48 h
In short: as §1
Compound `CCOC(=O)/C(=C/N1CCN(C(=O)c2ccco2)C1=S)C(=O)c1ccccc1` has a GI50 of 12.9 µM.

Tested on: SNB-75
Assay: Growth inhibition of human SNB75 cells after 48 hrs by sulforhodamine B assay
Format: functional
Settings: SNB-75, 48 h
In short: (§2)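 NCI in vitro panel screen. Compounds tested at five 10-fold dilutions, 10^-4 to 10^-8 M. Cells in 96-well plates were exposed for the last 48 h of a 72 h incubation. Viability/growth was read by sulforhodamine B protein assay. GI50 is the concentration giving 50% growth inhibition. Values beyond the tested range are reported as greater or less than the maximum or minimum concentration.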
`CCOC(=O)/C(=C/N1CCN(C(=O)c2ccco2)C1=S)C(=O)c1ccccc1` gave a GI50 of 46 µM.

Tested on: SK-OV-3
Assay: Growth inhibition of human SKOV3 cells after 48 hrs by sulforhodamine B assay
Format: functional
Settings: SK-OV-3, 48 h
In short: as §1
`CCOC(=O)/C(=C/N1CCN(C(=O)c2ccco2)C1=S)C(=O)c1ccccc1` gave a GI50 of 20 µM.

Tested on: MDA-MB-231
Assay: Growth inhibition of human MDA-MB-231 cells after 48 hrs by sulforhodamine B assay
Format: functional
Settings: MDA-MB-231, 48 h
In short: as §1
In the case of `CCOC(=O)/C(=C/N1CCN(C(=O)c2ccco2)C1=S)C(=O)c1ccccc1`, the GI50 is reported as 10.8 µM.

Tested on: not listed separately
Assay: Growth inhibition of human […] cells after 48 hrs by sulforhodamine B assay
Format: functional
Settings: not given
In short: as §1
`CCOC(=O)/C(=C/N1CCN(C(=O)c2ccco2)C1=S)C(=O)c1ccccc1` gave a GI50 of 12.4 µM.

Tested on: SR
Assay: Growth inhibition of human SR cells after 48 hrs by sulforhodamine B assay
Format: functional
Settings: not given
In short: as §2
Compound `CCOC(=O)/C(=C/N1CCN(C(=O)c2ccco2)C1=S)C(=O)c1ccccc1` has a GI50 of 2.4 µM.

Tested on: SW-620
Assay: Growth inhibition of human SW620 cells after 48 hrs by sulforhodamine B assay
Format: functional
Settings: SW-620, 48 h
In short: as §2
Compound `CCOC(=O)/C(=C/N1CCN(C(=O)c2ccco2)C1=S)C(=O)c1ccccc1` has a GI50 of 7.9 µM.

Tested on: ACHN
Assay: Growth inhibition of human ACHN cells after 48 hrs by sulforhodamine B assay
Format: functional
Settings: not given
In short: as §1
In the case of `CCOC(=O)/C(=C/N1CCN(C(=O)c2ccco2)C1=S)C(=O)c1ccccc1`, the GI50 is reported as 8.5 µM.

Tested on: UACC-62
Assay: Growth inhibition of human UACC62 cells after 48 hrs by sulforhodamine B assay
Format: functional
Settings: UACC-62, 48 h
In short: as §2
`CCOC(=O)/C(=C/N1CCN(C(=O)c2ccco2)C1=S)C(=O)c1ccccc1` gave a GI50 of 7.6 µM.

Tested on: KM12
Assay: Growth inhibition of human KM12 cells after 48 hrs by sulforhodamine B assay
Format: functional
Settings: KM12, 48 h
In short: as §1
With `CCOC(=O)/C(=C/N1CCN(C(=O)c2ccco2)C1=S)C(=O)c1ccccc1` the GI50 was 10.1 µM.

Tested on: UO-31
Assay: Growth inhibition of human UO31 cells after 48 hrs by sulforhodamine B assay
Format: functional
Settings: UO-31, 48 h
In short: as §2
For `CCOC(=O)/C(=C/N1CCN(C(=O)c2ccco2)C1=S)C(=O)c1ccccc1`, the GI50 was 10 µM.

Tested on: HL-60(TB)
Assay: Growth inhibition of human HL-60(TB) cells after 48 hrs by sulforhodamine B assay
Format: functional
Settings: HL-60, 48 h
In short: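 NCI 60-cell-line screen protocol: cells exposed to compound at five 10-fold dilutions from 10^-4 to 10^-8 M for the last 48 h of a 72 h incubation. Sulforhodamine B protein assay estimated viability/growth. GI50 (50% growth inhibition) derived; where not reached or exceeded, reported as greater or less than the highest or lowest concentration tested.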
`CCOC(=O)/C(=C/N1CCN(C(=O)c2ccco2)C1=S)C(=O)c1ccccc1` gave a GI50 of 14.9 µM.

Tested on: T47D
Assay: Growth inhibition of human T47D cells after 48 hrs by sulforhodamine B assay
Format: functional
Settings: not given
In short: as §2
Compound `CCOC(=O)/C(=C/N1CCN(C(=O)c2ccco2)C1=S)C(=O)c1ccccc1` has a GI50 of 4.1 µM.

Tested on: OVCAR-8
Assay: Growth inhibition of human OVCAR8 cells after 48 hrs by sulforhodamine B assay
Format: functional
Settings: OVCAR-8, 48 h
In short: as §1
In the case of `CCOC(=O)/C(=C/N1CCN(C(=O)c2ccco2)C1=S)C(=O)c1ccccc1`, the GI50 is reported as 11.7 µM.

Tested on: SK-MEL-28
Assay: Growth inhibition of human SK-MEL-28 cells after 48 hrs by sulforhodamine B assay
Format: functional
Settings: SK-MEL-28, 48 h
In short: as §1
In the case of `CCOC(=O)/C(=C/N1CCN(C(=O)c2ccco2)C1=S)C(=O)c1ccccc1`, the GI50 is reported as 22.2 µM.

Tested on: NCI-H23
Assay: Growth inhibition of human NCI-H23 cells after 48 hrs by sulforhodamine B assay
Format: functional
Settings: NCI-H23, 48 h
In short: as §1
With `CCOC(=O)/C(=C/N1CCN(C(=O)c2ccco2)C1=S)C(=O)c1ccccc1` the GI50 was 7.7 µM.

Tested on: LOX IMVI
Assay: Growth inhibition of human LOXIMVI cells after 48 hrs by sulforhodamine B assay
Format: functional
Settings: not given
In short: as §1
In the case of `CCOC(=O)/C(=C/N1CCN(C(=O)c2ccco2)C1=S)C(=O)c1ccccc1`, the GI50 is reported as 6.5 µM.

Tested on: MDA-MB-435
Assay: Growth inhibition of human MDA-MB-435 cells after 48 hrs by sulforhodamine B assay
Format: functional
Settings: MDA-MB-435, 48 h
In short: as §1
Compound `CCOC(=O)/C(=C/N1CCN(C(=O)c2ccco2)C1=S)C(=O)c1ccccc1` has a GI50 of 14.4 µM.

Tested on: DU-145
Assay: Growth inhibition of human DU145 cells after 48 hrs by sulforhodamine B assay
Format: functional
Settings: DU-145, 48 h
In short: as §1
`CCOC(=O)/C(=C/N1CCN(C(=O)c2ccco2)C1=S)C(=O)c1ccccc1` showed a GI50 of 8 µM.

Tested on: HCT-15
Assay: Growth inhibition of human HCT15 cells after 48 hrs by sulforhodamine B assay
Format: functional
Settings: HCT-15, 48 h
In short: as §1
Compound `CCOC(=O)/C(=C/N1CCN(C(=O)c2ccco2)C1=S)C(=O)c1ccccc1` has a GI50 of 6.3 µM.
